Experimental data: ChEMBL document CHEMBL2384985 (Bioorg Med Chem Lett, 2013)
Calls of active or inactive are those of the source. The calls are words filed in the database; no cut-off is given here.

Key:
[1] = system: Embryonic stem cell; assay: Induction of cardiomyogenic activity in human embryonic stem cells assessed as cardiomyocyte yield at 1 to 5 uM measured on day 15 by FACS analysis; type: functional, cell-based
Procedure, shortened: (§1)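 Nkx2.5eGFP/w transgenic hESC line (eGFP driven by cardiac progenitor marker Nkx2.5). Compound present from Day 0, the day of embryoid body formation, to Day 8. On Day 15 EBs were dissociated to single cells for FACS. Nkx2.5 was read as GFP expression, and α-MHC by MF20 primary antibody with FITC-conjugated secondary.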

[2] = system: Embryonic stem cell; assay: Induction of cardiomyogenic activity in human embryonic stem cells assessed as cell growth at 5 uM measured on day 15 by FACS analysis; type: functional, cell-based
[3] = system: Embryonic stem cell; assay: Induction of cardiomyogenic activity in human embryonic stem cells assessed as cardiomyocyte yield at 5 to 15 uM measured on day 15 by FACS analysis; type: functional, cell-based; procedure, shortened: as §1
[4] = system: Embryonic stem cell; assay: (§2) Induction of cardiomyogenic activity in human embryonic stem cells assessed as cardiomyocyte yield at 5 uM measured on day 15 by FACS analysis relative to control; type: functional; procedure, shortened: as §1
[5] = Reduction of cardiomyogenic activity in human embryonic stem cells assessed as cardiomyocyte yield at 5 uM measured on day 15 by FACS analysis relative to control; type: functional, Embryonic stem cell; procedure, shortened: as §1
[6] = system: Embryonic stem cell; assay: Induction of cardiomyogenic activity in human embryonic stem cells assessed as cardiomyocyte yield at 5 to 100 uM measured on day 15 by FACS analysis; type: functional, cell-based; procedure, shortened: as §1
[7] = system: Embryonic stem cell; assay: Induction of cardiomyogenic activity in human embryonic stem cells assessed as cardiomyocyte yield at 2 to 5 uM measured on day 15 by FACS analysis; type: functional, cell-based; procedure, shortened: as §1
[8] = as §2; type: functional, Embryonic stem cell; procedure, shortened: as §1

Cc1cccc(-c2nc(-c3ccccc3F)[nH]c2-c2ccncc2)c1
Activity [1]: inactive

C[S+]([O-])c1ccc(-c2nc(-c3ccc(F)cc3)c(-c3ccncc3)[nH]2)cc1 (stereo not given)
Activity [2]: Active

Cc1cccc(-c2nc(-c3ccc([S+](C)[O-])cc3)[nH]c2C2=CCOCC2)c1 (stereo not given)
Activity [3]: inactive
Activity [4]: Active

C[S+]([O-])c1ccc(-c2nc(-c3ccc(F)cc3)c(C3=CCOCC3)[nH]2)cc1 (stereo not given)
Ratio [5]: 2
Activity [6]: inactive

Cc1cccc(-c2nc(-c3ccc(O)cc3)[nH]c2-c2ccncc2)c1
Activity [7]: inactive

Cc1cccc(-c2nc(-c3ccc([S+](C)[O-])cc3)[nH]c2-c2ccncc2)c1 (stereo not given)
Activity [2]: Active
Ratio [8]: 5

Cc1cccc(-c2nc(-c3c(F)cccc3F)[nH]c2-c2ccncc2)c1
Activity [1]: inactive
